Experimental data as given in ChEMBL document CHEMBL3244011, “(Aryloxy)[p-(aryloxy)phenyl]- and (aryloxy)[p-(arylthio)phenyl]acetic acids and esters as hypolipidemic agents” (1979).

What was measured:
Assay type in all cases: functional
Design in all cases: scale not given: the % may be the effect or the level left
Rattus norvegicus [1] = experiment: Hypolipidemic activity in COBBS-CD rat assessed as reduction in serum sterol level at 0.03% administered with chow diet after 5 days relative to control
Summary of the method: (§1)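 Male COBBS-CD rats, four per treated group and eight per control group. The compound was mixed into ground rat chow at 0.1, 0.03 or 0.01% w/w (about 100, 30 and 10 mg/kg). Control chow received only the mixing solvent (methanol-chloroform 1:3 v/v). Food and water were ad libitum for 5 days, then rats were decapitated and blood collected. Serum sterols were measured by an automated method and expressed relative to controls; ± values are SD.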

Rattus norvegicus [2] = experiment: Hypolipidemic activity in COBBS-CD rat assessed as reduction in serum sterol level at 0.01% administered with chow diet after 5 days relative to control; summary of the method: as §1
Rattus norvegicus [3] = experiment: Hypolipidemic activity in COBBS-CD rat assessed as reduction in serum sterol level at 0.1% administered with chow diet after 5 days relative to control; summary of the method: as §1
Rattus norvegicus [4] = experiment: Hypolipidemic activity in COBBS-CD rat assessed as reduction in serum triglyceride level at 0.03% administered with chow diet after 5 days relative to control
Summary of the method: (§2)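 The compound was given in ground chow at 0.1, 0.03 or 0.01% w/w (about 100, 30 and 10 mg/kg) to male COBBS-CD rats (n=4; solvent-chow controls n=8) for 5 days ad libitum. Rats were killed by decapitation and blood collected. Serum triglycerides were assayed by an automated method and compared with controls; ± values are SD.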

Rattus norvegicus [5] = experiment: Hypolipidemic activity in COBBS-CD rat assessed as reduction in serum triglyceride level at 0.01% administered with chow diet after 5 days relative to control; summary of the method: as §2
Rattus norvegicus [6] = experiment: Hypolipidemic activity in COBBS-CD rat assessed as reduction in serum triglyceride level at 0.1% administered with chow diet after 5 days relative to control; summary of the method: as §2
Rattus norvegicus [7] = experiment: Hypolipidemic activity in COBBS-CD rat assessed as reduction in serum triglyceride level at 0.3% administered with chow diet after 5 days relative to control
Rattus norvegicus [8] = experiment: Hypolipidemic activity in COBBS-CD rat assessed as reduction in serum sterol level at 0.3% administered with chow diet after 5 days relative to control

Row | Compound | Activity (Rattus norvegicus [1]) [%] | Activity (Rattus norvegicus [2]) [%] | Activity (Rattus norvegicus [3]) [%] | Activity (Rattus norvegicus [4]) [%] | Activity (Rattus norvegicus [5]) [%] | Activity (Rattus norvegicus [6]) [%] | Activity (Rattus norvegicus [7]) [%] | Activity (Rattus norvegicus [8]) [%]
1 | CCOP(=O)(OCC)C(Oc1ccc(Cl)cc1)(C(=O)OC)c1ccc(Oc2ccc(Cl)cc2)cc1 (centres undefined) | 27 | 23 | 43 | 44 | 18 | 60 |  | 
2 | COC(=O)C(Oc1cccc(-c2ccccc2)c1)c1ccc(Oc2ccc(Cl)cc2)cc1 (centres undefined) | 21 | 8 | 28 | 45 | 38 | 66 |  | 
3 | COC(=O)C(Oc1ccc(C2CCCCC2)cc1)c1ccc(Oc2ccc(Cl)cc2)cc1 (centres undefined) | 21 | 20 | 51 | 47 | 37 | 66 |  | 
4 | O=C(O)C(Oc1ccc(F)cc1)c1ccc(Oc2ccc(Cl)cc2)cc1 (centres undefined) | 28 | 41 | 29 | 48 | 20 | 58 |  | 
5 | COC(=O)C(Oc1cccc(Cl)c1)c1ccc(Oc2ccc(Cl)cc2)cc1 (centres undefined) | 11 | -3 | 19 | 22 | 13 | 50 |  | 
6 | COC(=O)C(Oc1cc(C(C)(C)C)cc(C(C)(C)C)c1)c1ccc(Oc2ccc(Cl)cc2)cc1 (centres undefined) | -12 | -30 | -6 | -7 | 23 | 7 |  | 
7 | COC(=O)C(Oc1ccc(Cl)c(Cl)c1)c1ccc(Oc2ccc(Cl)cc2)cc1 (centres undefined) | 26 | 5 | 24 | 60 | 14 | 67 |  | 
8 | COC(=O)C(Oc1ccc2ccc(=O)oc2c1)c1ccc(Oc2ccc(Cl)cc2)cc1 (centres undefined) | 7 | -5 | -4 | -23 | 4 | -16 |  | 
9 | COC(=O)C(Oc1ccc(Cl)c2cccnc12)c1ccc(Oc2ccc(Cl)cc2)cc1 (centres undefined) | 4 | 4 | 5 | 4 | -3 | 5 |  | 
10 | COC(=O)C(Oc1cccc2c1CCC2)c1ccc(Oc2ccc(Cl)cc2)cc1 (centres undefined) | 10 | 7 | 19 | -8 | -39 | 17 |  | 
11 | COC(=O)C(Oc1ccc(Cl)c(C)c1)c1ccc(Oc2ccc(Cl)cc2)cc1 (centres undefined) | 34 | 34 | 39 | 39 | 28 | 54 |  | 
12 | COC(=O)C(Oc1ccc(NC(C)=O)cc1)c1ccc(Oc2ccc(Cl)cc2)cc1 (centres undefined) | -11 | -4 | -3 | -20 | -9 | 13 |  | 
13 | COC(=O)C(Oc1ccc(Cl)cc1)c1ccc(Oc2ccc(C#N)cc2)cc1 (centres undefined) | 19 | 20 | 16 | 60 | 50 | 71 |  | 
14 | COC(=O)C(Oc1cccc(C(F)(F)F)c1)c1ccc(Oc2ccc(C#N)cc2)cc1 (centres undefined) | 24 | 12 | 32 | 34 | -37 | 50 |  | 
15 | COC(=O)C(Oc1ccc(C(C)(C)C)cc1)c1ccc(Oc2ccc(C#N)cc2)cc1 (centres undefined) | 13 | 16 | 13 | 63 | 69 | 59 |  | 
16 | COC(=O)C(Oc1ccc(C(C)(C)C)cc1)c1ccc(Oc2ccc([N+](=O)[O-])cc2)cc1 (centres undefined) | -4 | -3 | 10 | 40 | 34 | 51 |  | 

Row | Compound | Activity (Rattus norvegicus [1]) [%] | Activity (Rattus norvegicus [2]) [%] | Activity (Rattus norvegicus [3]) [%] | Activity (Rattus norvegicus [4]) [%] | Activity (Rattus norvegicus [5]) [%] | Activity (Rattus norvegicus [6]) [%] | Activity (Rattus norvegicus [7]) [%] | Activity (Rattus norvegicus [8]) [%]
17 | COC(=O)C(Oc1ccc(Cl)cc1)c1ccc(Oc2ccccc2)cc1 (centres undefined) | 3 | 19 | 13 | 56 | 62 | 58 |  | 
18 | COC(=O)C(Oc1ccccc1)c1ccc(Oc2ccccc2)cc1 (centres undefined) | 19 | 10 | 21 | 49 | 46 | 58 |  | 
19 | COC(=O)C(Oc1ccc(Cl)cc1)c1ccc(Oc2ccc(Cl)c3ccccc23)cc1 (centres undefined) | 17 | 6 | 23 | 12 | 33 | 38 |  | 
20 | COC(=O)C(Oc1ccc(Cl)cc1)c1ccc(Oc2cccc(C(F)(F)F)c2)cc1 (centres undefined) | 31 | 8 | 32 | 47 | 35 | 50 |  | 
21 | COC(=O)C(Oc1ccc(C2CCCCC2)cc1)c1ccc(Oc2cccc(C(F)(F)F)c2)cc1 (centres undefined) | 18 | 8 | 20 | 34 | 40 | 59 |  | 
22 | COC(=O)C(Oc1ccc(C(C)(C)C)cc1)c1ccc(Oc2cccc(C(F)(F)F)c2)cc1 (centres undefined) | 35 | 12 | 26 | 70 | 52 | 77 |  | 
23 | COC(=O)C(Oc1ccc(Cl)cc1)c1ccc(Oc2ccc(C(C)(C)C)cc2)cc1 (centres undefined) | 11 | 17 | 7 | 30 | 25 | 46 |  | 
24 | COC(=O)C(Oc1cccc(C(C)(C)C)c1)c1ccc(Oc2ccc(C(C)(C)C)cc2)cc1 (centres undefined) | 6 | -5 | 4 | 13 | 21 | 33 |  | 
25 | COC(=O)C(Oc1ccc(Cl)cc1)c1ccc(Sc2ccccc2)cc1 (centres undefined) | 6 | 6 | 6 | 47 | 41 | 30 |  | 
26 | COC(=O)C(Oc1ccc(F)cc1)c1ccc(Sc2ccc(Cl)cc2)cc1 (centres undefined) | 23 | 21 | 22 | 18 | 1 | 36 |  | 
27 | COC(=O)C(Oc1ccc(C2CCCCC2)cc1)c1ccc(Sc2ccc(Cl)cc2)cc1 (centres undefined) | 15 | 14 | 19 | 44 | 33 | 45 |  | 
28 | COC(=O)C(C)(Oc1ccc(Cl)cc1)c1ccc(Oc2ccc(Cl)cc2)cc1 (centres undefined) | 14 | 9 | 39 | 44 | 39 | 63 |  | 
29 | O=C(OCC(O)CO)C(Oc1ccc(Cl)cc1)c1ccc(Oc2ccc(Cl)cc2)cc1 (centres undefined) | 27 | 13 | 39 | 53 | 24 | 63 |  | 
30 | CCOC(=O)C(C)(C)Oc1ccc(Cl)cc1 [CLOFIBRATE] |  |  | 0 |  |  | 30 | 58 | 19
31 | O=C(O)C(Oc1cccc(C(F)(F)F)c1)c1ccc(Cl)cc1 (centres undefined) [METAGLIDASEN] | 14 | 25 | 26 | 10 | 14 | 49 |  | 
